Measured values: ChEMBL document CHEMBL1240314, “Small-molecule inhibitor of p53 binding to mitochondria protects mice from gamma radiation” (2006)
Activity calls are given as the source filed them. No cut-off for these calls is given here.

Columns and labels:
[1] = target: Cellular tumor antigen p53 (Homo sapiens) (UniProt P04637); experiment: Inhibition of p53-dependent transcription of puma in UV-induced human MCF7 cells; assay type: cell-based
How it was run: (§1)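 Northern analysis of MCF7 cells, p53 wild-type and shRNA p53-knockdown. Induction by UV 8.5 J m–2 or Dox […]. RNA isolated 18 h after treatment; 10 µg hybridised with 32P-labelled full-length cDNA probes for Bax, Noxa or Puma. 18S rRNA used as loading control.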

Thymocyte = experiment: Induction of Puma gene expression in mouse thymocytes; assay type: functional, cell-based
[2] = target: Cellular tumor antigen p53 (Homo sapiens) (UniProt P04637); experiment: Inhibition of p53-mediated transactivation of p21 in gamma-stimulated human SK-MEL-29 cells at 10 uM after 6 hrs
[3] = target: Cellular tumor antigen p53 (Homo sapiens) (UniProt P04637); experiment: Inhibition of p53 in gamma-stimulated human ConA cells assessed as effect on cell cycle distribution at 10 uM after 24 hrs; assay type: cell-based
How it was run: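 ConA cells given 10 µM test agent, with or without 10 Gy gamma irradiation. Cell-cycle distribution measured 24 h later.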

U2OS [4] = experiment: Induction of Bax gene expression in human U2OS cells; assay type: functional, cell-based
How it was run: (§2)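 Northern blot: 10 mg RNA (so in the source) isolated 18 h after UV (8.5 J m–2) or doxorubicin (125 mg ml–1 as printed) from MCF7 or U2OS cells and p53-knockdown (lentiviral shRNA) counterparts; hybridized with 32P-labeled full-length cDNA probes for Bax, Noxa, Puma; 18S rRNA loading control.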

U2OS [5] = experiment: Induction of Puma gene expression in doxorubicin-induced human U2OS cells; assay type: functional, cell-based; how it was run: as §2
[6] = Antiapoptotic activity against gamma irradiation-induced apoptosis in mouse thymocyte assessed as cytosolic Cyt c concentration at 20 uM; assay type: functional, cell-based
How it was run: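 Thymocytes (20 × 10^6) from 5-week-old C57Bl/6J mice irradiated with 10 Gy gamma, with or without compound ([…] as printed); cytosolic fractions isolated 5 h after irradiation and probed for cytochrome c by western blot.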

U2OS [7] = experiment: Induction of Puma gene expression in human U2OS cells; assay type: functional, cell-based; how it was run: as §2
BJ [8] = experiment: Induction of p21 mRNA expression in human BJ cells; assay type: functional, cell-based
How it was run: (§3)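 Wild-type and p53-deficient cell pairs stimulated with 5-FU ([…] as printed) or gamma irradiation (10 or 15 Gy); p21 mRNA quantified by real-time PCR; means ± s.d., n = 3.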

[9] = target: Cellular tumor antigen p53 (Mus musculus) (UniProt P02340); experiment: Binding affinity to p53 in gamma irradiated mouse thymocyte assessed as cytosolic p53 concentration at 10 uM after 2 hrs
WI-38 = experiment: Antiapoptotic activity against Fas-induced apoptosis in human WI38 cells assessed as cell survival at 0.1 uM to 10 uM after 24 hrs by methylene blue assay in presence of 1 ug/ml cycloheximidine; assay type: functional, cell-based
[10] = target: Cellular tumor antigen p53 (Homo sapiens) (UniProt P04637); experiment: Inhibition of p53-dependent transcription of bax in human U2OS cells; assay type: cell-based
How it was run: (§4)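 Northern analysis of U2OS cells, p53 wild-type and shRNA p53-knockdown. Induction by UV 8.5 J m–2 or Dox […]. RNA isolated 18 h after treatment; 10 µg hybridised with 32P-labelled full-length cDNA probes for Bax, Noxa or Puma. 18S rRNA used as loading control.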

MCF7 [11] = experiment: Induction of Bax gene expression in UV-induced human MCF7 cells; assay type: functional, cell-based; how it was run: as §2
[12] = target: Cellular tumor antigen p53 (Homo sapiens) (UniProt P04637); experiment: Inhibition of p53-dependent transcription of bax in human MCF7 cells; assay type: cell-based; how it was run: as §1
[13] = target: Cellular tumor antigen p53 (Homo sapiens) (UniProt P04637); experiment: Inhibition of p53-dependent transcription of noxa in UV-induced human MCF7 cells; assay type: cell-based; how it was run: as §1
Homo sapiens [14] = species on record: Homo sapiens; experiment: Induction of p21 mRNA expression in human SK-MEL-29 cells; assay type: functional, cell-based; how it was run: as §3
MCF7 [15] = experiment: Induction of Puma gene expression in UV-induced human MCF7 cells; assay type: functional, cell-based; how it was run: as §2
[16] = target: Cellular tumor antigen p53 (Homo sapiens) (UniProt P04637); experiment: Binding affinity to p53 assessed as reduction in mitochondrial-bound p53 level at 10 uM
How it was run: (§5)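 Cell-free reconstitution: freshly isolated HeLa or Saos-2 mitochondria (40 mg as printed) incubated 1 h at 37 °C with purified baculoviral human wild-type p53 (60 ng) plus compound in MS buffer with CaCl2; mitochondria pelleted, washed three times, p53 cosedimentation by western blot, mt-Hsp75 loading control.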

[17] = target: Cellular tumor antigen p53 (Mus musculus) (UniProt P02340); experiment: Inhibition of p53-dependent transcription of puma in mouse thymocyte
[18] = target: Cellular tumor antigen p53 (Homo sapiens) (UniProt P04637); experiment: Inhibition of p53-dependent transcription of noxa in doxorubicin-induced human U2OS cells; assay type: cell-based; how it was run: as §4
[19] = target: Cellular tumor antigen p53 (Homo sapiens) (UniProt P04637); experiment: Binding affinity to p53 assessed as reduction in mitochondrial-bound p53 level at 50 uM; how it was run: as §5
[20] = target: Cellular tumor antigen p53 (Mus musculus) (UniProt P02340); experiment: Binding affinity to p53 in gamma irradiated mouse thymocyte assessed as cytosolic caspase 8 concentration at 10 uM after 2 hrs
[21] = target: Cellular tumor antigen p53 (Homo sapiens) (UniProt P04637); experiment: Binding affinity to p53 transfected in human […] cells assessed as reduction in p53 bound-Bcl-2 at 15 uM after 48 hrs; assay type: cell-based; settings: HEK293
How it was run: (§6)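 293T cells cotransfected with Flag-tagged wild-type Bcl-xL or Bcl-2 plus wild-type p53 plasmid; compound 15 mM (so in the source) applied 24 h after transfection; lysates (1 mg protein) immunoprecipitated with anti-Flag M2 gel, bound p53 detected with HRP-conjugated DO-1.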

[22] = target: Cellular tumor antigen p53 (Homo sapiens) (UniProt P04637); experiment: Inhibition of p53-dependent transcription of puma in doxorubicin-induced human U2OS cells; assay type: cell-based; how it was run: as §4
Homo sapiens [23] = species on record: Homo sapiens; experiment: Induction of p21 mRNA expression in gamma-stimulated human SK-MEL-29 cells; assay type: functional; how it was run: as §3
[24] = target: Cellular tumor antigen p53 (Homo sapiens) (UniProt P04637); experiment: Binding affinity to p53 transfected in human Saos-2 cells harboring pLV-53 assessed as reduction of p53 protein in mitochondria at 10 uM after 48 hrs
How it was run: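 Saos-2 cells infected with p53-expressing lentivirus; compound ([…] as printed) added 5 h after infection; mitochondrial and cytosolic fractions western blotted for p53 at 48 h post-infection, with mt-Hsp75 and β-actin as fraction loading controls.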

[25] = Antiapoptotic activity against fas-induced apoptosis in mouse fibroblast assessed as cell survival at 0.1 uM to 10 uM by methylene blue assay in presence of 1 ug/ml cycloheximidine after 24 hrs; assay type: functional, cell-based
[26] = target: Cellular tumor antigen p53 (Homo sapiens) (UniProt P04637); experiment: Inhibition of p53-dependent transcription of puma in human MCF7 cells; assay type: cell-based; how it was run: as §1
[27] = target: Cellular tumor antigen p53 (Homo sapiens) (UniProt P04637); experiment: Inhibition of p53-dependent transactivation of p21 in gamma-stimulated human ConA cells; assay type: cell-based
How it was run: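 ConA cells given 10 µM test agent and 10 Gy gamma irradiation. Protein extracts taken 6 h post-irradiation and p21 detected by immunoblotting.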

[28] = target: Cellular tumor antigen p53 (Homo sapiens) (UniProt P04637); experiment: Inhibition of p53-dependent transcription of noxa in human U2OS cells; assay type: cell-based; how it was run: as §4
[29] = target: Cellular tumor antigen p53 (Homo sapiens) (UniProt P04637); experiment: Binding affinity to p53 transfected in human […] cells assessed as reduction in p53 bound-Bcl-xL at 15 uM after 48 hrs; assay type: cell-based; settings: HEK293; how it was run: as §6
MCF7 [30] = experiment: Induction of Noxa gene expression in UV-induced human MCF7 cells; assay type: functional, cell-based; how it was run: as §2
BJ [31] = experiment: Induction of p21 mRNA expression in 5-fluorouracil-stimulated human BJ cells; assay type: functional, cell-based; how it was run: as §3
U2OS [32] = experiment: Induction of Bax gene expression in doxorubicin-induced human U2OS cells; assay type: functional, cell-based; how it was run: as §2

Chain of Cellular tumor antigen p53 (Mus musculus) (P02340 whole entry): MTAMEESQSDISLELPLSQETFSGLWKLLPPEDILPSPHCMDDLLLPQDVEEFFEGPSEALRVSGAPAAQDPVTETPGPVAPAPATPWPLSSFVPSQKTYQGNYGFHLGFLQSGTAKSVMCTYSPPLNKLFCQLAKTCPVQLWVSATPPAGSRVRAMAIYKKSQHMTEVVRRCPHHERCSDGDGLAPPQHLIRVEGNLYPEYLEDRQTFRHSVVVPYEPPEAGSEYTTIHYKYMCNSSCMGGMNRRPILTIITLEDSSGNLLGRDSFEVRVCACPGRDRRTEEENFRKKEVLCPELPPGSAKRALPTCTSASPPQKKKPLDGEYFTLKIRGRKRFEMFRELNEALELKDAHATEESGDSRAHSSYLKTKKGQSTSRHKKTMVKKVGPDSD
Chain of Cellular tumor antigen p53 (Homo sapiens) (P04637 whole entry, looked up): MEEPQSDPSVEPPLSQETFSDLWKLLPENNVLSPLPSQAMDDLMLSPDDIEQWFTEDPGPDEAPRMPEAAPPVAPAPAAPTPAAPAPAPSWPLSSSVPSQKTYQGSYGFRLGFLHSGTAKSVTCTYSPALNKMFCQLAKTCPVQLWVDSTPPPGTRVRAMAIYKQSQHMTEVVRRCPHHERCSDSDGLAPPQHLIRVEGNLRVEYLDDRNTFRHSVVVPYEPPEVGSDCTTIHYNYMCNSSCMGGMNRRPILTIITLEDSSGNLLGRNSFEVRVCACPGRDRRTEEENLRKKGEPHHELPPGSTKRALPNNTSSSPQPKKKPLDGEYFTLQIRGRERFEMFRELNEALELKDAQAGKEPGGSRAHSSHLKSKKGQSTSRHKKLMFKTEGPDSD

With `NS(=O)(=O)C#Cc1ccccc1` the inhibition [1] was “inactive”, the Activity (Thymocyte) was “inactive” and the inhibition [2] was “inactive”. The inhibition [3] was “inactive”, the Activity (U2OS [4]) was “inactive” and the Activity (U2OS [5]) was “inactive”. The Activity [6] was “Active”, the Activity (U2OS [7]) was “inactive” and the Activity (BJ [8]) was “inactive”. For the same compound, the Activity [9] was “inactive”, the Activity (WI-38) was “inactive” and the inhibition [10] was “inactive”. For the same compound, the Activity (MCF7 [11]) was “inactive”, the inhibition [12] was “inactive” and the inhibition [13] was “inactive”. The Activity (Homo sapiens [14]) was “inactive”, the Activity (MCF7 [15]) was “inactive” and the Activity [16] was “Active”. The inhibition [17] was “inactive”, the inhibition [18] was “inactive” and the Activity [19] was “Active”. The Activity [20] was “inactive”, the Activity [21] was “Active” and the inhibition [22] was “inactive”. The Activity (Homo sapiens [23]) was “inactive”, the Activity [24] was “Active” and the Activity [25] was “inactive”. For the same compound, the inhibition [26] was “inactive”, the inhibition [27] was “inactive” and the inhibition [28] was “inactive”. For the same compound, the Activity [29] was “Active”, the Activity (MCF7 [30]) was “inactive” and the Activity (BJ [31]) was “inactive”. For the same compound, the Activity (U2OS [32]) was “inactive”.
